Calls of active or inactive are those of the source. The rule behind the calls is not given here.
Key:
[1] = Activation of the compound assessed as half life at 10 Equiv of Et3P by HPLC and TLC method; format: physicochemical
Method in brief: (§1)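 Mitomycin at 0.03 mM final in buffered methanolic solution (0.1 M Tris-HCl, effective 'pH' 7.4), 25 °C, with added nucleophile (final 0.06–1.5 mM). Followed by UV–vis (200–600 nm) at ~373 nm, with mitosene products at ~313 nm, for more than two half-lives. Runs in duplicate and averaged. End-point 'pH' checked, mixtures analysed by HPLC and TLC against authentic samples.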

[2] = Activation of the compound assessed as half life at 20 Equiv of Et3P by HPLC and TLC method; format: physicochemical; method in brief: as §1
[3] = system: Nucleic Acid; assay: Binding affinity to Escherichia coli pBR322 assessed as DNA interstand cross link at 0.1 mM after 2 hrs by agarose gel electrophoresis in presence of 5 equiv of Et3P; format: nucleic-acid assay
Method in brief: (§2)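 EcoRI-linearized pBR322 plasmid DNA, deaerated with N2 for 15 min. Mitomycin (0.1–0.2 mM final, from 5 mM DMSO stock) and nucleophile (Et3P, L-DTT or GSH, 5 equiv, 0.5 mM final) added, then incubated 2 h at room temperature. Concentration scan with Et3P over […]. DNA extracted with phenol/chloroform and ethanol-precipitated, run on denaturing 1.2% alkaline agarose gel (40 mM NaOH, 1 mM EDTA), neutralised, stained, bands quantified.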

[4] = system: Nucleic Acid; assay: Binding affinity to Escherichia coli pBR322 assessed as DNA interstand cross link at 0.1 mM after 2 hrs by agarose gel electrophoresis in presence of 5 equiv of L-ditiothreitol; format: nucleic-acid assay; method in brief: as §2
[5] = system: Nucleic Acid; assay: Binding affinity to Escherichia coli pBR322 assessed as DNA interstand cross link at 0.5 mM after 6 mins by agarose gel electrophoresis in presence of 20 equiv of Et3P; format: nucleic-acid assay
[6] = Activation of the compound assessed as half life at 40 Equiv of Et3P by HPLC and TLC method; format: physicochemical; method in brief: as §1
[7] = system: Nucleic Acid; assay: Binding affinity to Escherichia coli pBR322 assessed as DNA interstand cross link at 0.2 mM after 2 hrs by agarose gel electrophoresis in presence of 5 equiv of Et3P; format: nucleic-acid assay
Method in brief: (§3)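 EcoRI-linearized pBR322 plasmid DNA, N2-deaerated 15 min, mitomycin added from DMSO stock (final 0.1–0.2 mM) with nucleophile (GSH, Et3P or L-DTT, 5 equiv) from DMSO stock; incubated room temperature 2 h. DNA phenol/CHCl3-extracted, EtOH-precipitated, resuspended in 10 mM Tris/1 mM EDTA pH 8.0. Run on denaturing 1.2% alkaline agarose gel (40 mM NaOH, 1 mM EDTA), neutralized, stained, bands quantified.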

[8] = system: Nucleic Acid; assay: Binding affinity to Escherichia coli pBR322 assessed as DNA interstand cross link at 0.2 mM after 2 hrs by agarose gel electrophoresis in presence of 5 equiv of L-ditiothreitol; format: nucleic-acid assay; method in brief: as §3
[9] = system: Nucleic Acid; assay: Binding affinity to Escherichia coli pBR322 assessed as DNA interstand cross link at 0.2 mM after 2 hrs by agarose gel electrophoresis in presence of 5 equiv glutathione; format: nucleic-acid assay; method in brief: as §3
[10] = system: Nucleic Acid; assay: Binding affinity to Escherichia coli pBR322 assessed as DNA interstand cross link at 0.05 to 0.25 mM after 2 hrs by agarose gel electrophoresis in presence of 5 equiv of Et3P; format: nucleic-acid assay; method in brief: as §2
[11] = Stability of the compound measured after 5 days by HPLC and TLC method; format: physicochemical; details: read-out: Stability
Method in brief: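 Mitomycin at 0.03 mM final in buffered methanolic solution (0.1 M Tris-HCl, effective 'pH' 7.4), 25 °C, […]. Followed by UV–vis (200–600 nm) at ~373 nm. Runs in duplicate and averaged. HPLC and TLC analysis at the end.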

[12] = Stability of the compound at 10 Equiv of L-ditiothreitol after 3 days by HPLC and TLC method; format: physicochemical; details: read-out: Stability; method in brief: as §1
[13] = Stability of the compound at 20 Equiv L-ditiothreitol measured after 3 days by HPLC and TLC method; format: physicochemical; details: read-out: Stability; method in brief: as §1
[14] = Stability of the compound at 20 Equiv of glutathione measured after 3 days by HPLC and TLC method; format: physicochemical; details: read-out: Stability; method in brief: as §1
[15] = Stability of the compound at 2 Equiv of Et3P measured after 5 days by HPLC and TLC method; format: physicochemical; details: read-out: Stability; method in brief: as §1
[16] = Activation of the compound assessed as half life at 5 Equiv of Et3P by HPLC and TLC method; format: physicochemical; method in brief: as §1
[17] = Activation of the compound assessed as half life at 50 Equiv of Et3P by HPLC and TLC method; format: physicochemical; method in brief: as §1
[18] = system: Nucleic Acid; assay: Binding affinity to Escherichia coli pBR322 assessed as DNA interstand cross link at 0.1 mM after 2 hrs by agarose gel electrophoresis in presence of 5 equiv glutathione; format: nucleic-acid assay; method in brief: as §2
[19] = Stability of the compound at 50 Equiv of Et3P after 3 days by HPLC and TLC method; format: physicochemical; details: read-out: Stability; method in brief: as §1
[20] = Stability of the compound at 20 Equiv of Et3P after 3 days by HPLC and TLC method; format: physicochemical; details: read-out: Stability; method in brief: as §1
[21] = Stability of the compound at 10 Equiv of Et3P after 3 days by HPLC and TLC method; format: physicochemical; details: read-out: Stability; method in brief: as §1
[22] = Stability of the compound at 10 Equiv of L-ditiothreitol after 5 days by HPLC and TLC method; format: physicochemical; details: read-out: Stability; method in brief: as §1
[23] = Stability of the compound at 20 Equiv of L-ditiothreitol after 5 days by HPLC and TLC method; format: physicochemical; details: read-out: Stability; method in brief: as §1

`CO[C@@]12[C@H](COC(N)=O)C3=C(C(=O)C(C)=C(NC[C@H]4CC[C@@H](CNC5=C(C)C(=O)C6=C(C5=O)[C@@H](COC(N)=O)[C@@]5(OC)[C@H]7N[C@H]7CN65)SS4)C3=O)N1C[C@@H]1N[C@@H]12` showed a half-life [1] of 6.24 h, a half-life [2] of 3.12 h and an Activity [3] of 83%. For the same compound, the Activity [4] was 77%.

`CO[C@@]12[C@H](OC(N)=O)C3=C(C(=O)C(C)=C(NCC4CCCCC(CNC5=C(C)C(=O)C6=C(C5=O)[C@@H](OC(N)=O)[C@@]5(OC)[C@H]7N[C@H]7CN65)SSC(CNC5=C(C)C(=O)C6=C(C5=O)[C@@H](OC(N)=O)[C@@]5(OC)[C@H]7N[C@H]7CN65)CCCCC(CNC5=C(C)C(=O)C6=C(C5=O)[C@@H](OC(N)=O)[C@@]5(OC)[C@H]7N[C@H]7CN65)SS4)C3=O)N1C[C@@H]1N[C@@H]12` (stereo partly drawn) gave a half-life [2] of 1.99 h, an Activity [5] of 35% and a half-life [6] of 1.01 h.

Compound `CO[C@@]12[C@H](COC(N)=O)C3=C(C(=O)C(C)=C(N)C3=O)N1C[C@@H]1N[C@@H]12` has an Activity [7] of 3%, an Activity [8] of 2% and an Activity [9] of 2%.

With `CO[C@@]12[C@H](COC(N)=O)C3=C(C(=O)C(C)=C(NCC4CCCCC(CNC5=C(C)C(=O)C6=C(C5=O)[C@@H](COC(N)=O)[C@@]5(OC)[C@H]7N[C@H]7CN65)SS4)C3=O)N1C[C@@H]1N[C@@H]12` (mixture of isomers) the Activity [10] was “Active”, the remaining at 120 h [11] was less than 10% and the remaining at 72 h [12] was less than 10%. The remaining at 72 h [13] was less than 10%, the remaining at 72 h [14] was less than 10% and the remaining at 120 h [15] was less than 10%. For the same compound, the half-life [16] was 5.52 h, the half-life [1] was 1.92 h and the half-life [2] was 1.2 h. It also gave a half-life [17] of 0.48 h, an Activity [3] of 94% and an Activity [4] of 95%. It also gave an Activity [18] of 21%.

`CO[C@@]12[C@H](COC(N)=O)C3=C(C(=O)C(C)=C(NCC(O)CCCCC(O)CNC4=C(C)C(=O)C5=C(C4=O)[C@@H](COC(N)=O)[C@@]4(OC)[C@H]6N[C@H]6CN54)C3=O)N1C[C@@H]1N[C@@H]12` (mixture of isomers) gave a remaining at 72 h [19] of less than 10%, a remaining at 72 h [20] of less than 10% and a remaining at 72 h [21] of less than 10%. It also gave a remaining at 120 h [11] of less than 10%, a remaining at 72 h [14] of less than 10% and an Activity [3] of 4%. For the same compound, the Activity [4] was 6%, the Activity [18] was 7% and the remaining at 120 h [22] was less than 10%. The remaining at 120 h [23] was less than 10%.

Source: ChEMBL document CHEMBL1817652, “Synthesis and mechanistic studies of a mitomycin dimer containing an eight-membered cyclic disulfide” (Bioorg Med Chem, 2011)
